# Measured values published in ChEMBL document CHEMBL4414620, “Structurally Modified Cyclopenta[b]benzofuran Analogues Isolated from Aglaia perviridis” (J Nat Prod, 2019).
# Columns and labels:
# HT-29 = test: Antiproliferative activity against human HT-29 cells incubated for 72 hrs by SRB assay; type: functional, cell-based; conditions: HT-29, 72 h
# Summary of the method: (§1)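 Purified isolates were screened for cytotoxicity against HT-29 and PC-3 human cancer cells, with paclitaxel as the positive control for both lines.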
# PC-3 = test: Antiproliferative activity against human PC3 cells incubated for 72 hrs by SRB assay; type: functional, cell-based; conditions: PC-3, 72 h; summary of the method: as §1
Structure (SMILES),IC50 (HT-29) [µM],IC50 (PC-3) [µM]
COc1ccc([C@@]23Oc4cc5c(c(OC)c4[C@]2(O)[C@H](O)[C@H](C(N)=O)[C@H]3c2ccccc2)[C@@H]2OC[C@H]([C@@H](O)CO)O[C@@H]2O5)cc1,> 10,> 10
COc1ccc([C@@]23Oc4cc(O[C@@H]5O[C@@H]([C@@H](O)CO)COC5O)cc(OC)c4[C@]2(O)[C@H](O)[C@H](C(N)=O)[C@H]3c2ccccc2)cc1 (mixture of isomers),2.3,2.3
COc1ccc([C@@]23Oc4cc5c(c(OC)c4[C@]2(O)[C@H](O)[C@H](C(N)=O)[C@H]3c2ccccc2)[C@@H]2OC[C@H]([C@H](O)CO)O[C@@H]2O5)cc1,> 10,> 10

# More lines, now with the values ahead:
IC50 (HT-29) [µM],IC50 (PC-3) [µM],Structure (SMILES)
> 10,> 10,COc1ccc([C@@]23Oc4cc5c(c(OC)c4[C@]2(O)[C@H](O)[C@H](C(N)=O)[C@H]3c2ccccc2)[C@H]2OC[C@H]([C@H](O)CO)O[C@H]2O5)cc1
> 10,> 10,COc1ccc([C@@]23Oc4cc5c(c(OC)c4[C@]2(O)[C@H](O)[C@H](C(N)=O)[C@H]3c2ccccc2)[C@H]2OC[C@H]([C@@H](O)CO)O[C@H]2O5)cc1
